Published values collected from several papers.
Each line is one published result; the experiments were not run side by side.
Target: Cyclin-dependent kinase 7 (CDK7, Homo sapiens, UniProt P50613)

CN(C)c1nccc(-c2cnn3ncccc23)n1 — remaining binding (binding; 1 µM): 82%
C=CC(=O)N1CCC(C(=O)NCC(=O)N2CCN(c3nc(-c4cnc(N)nc4C(F)F)nc(N4CCOCC4)n3)CC2)CC1 — remaining binding (binding; competition with immobilised ligand; 1 µM): 94%
O=C(NS(=O)(=O)c1ccc(NCC2CCOCC2)c([N+](=O)[O-])c1)c1ccc(N2CCN(Cc3ccc(C(F)(F)F)cc3-c3ccc(Cl)cc3)CC2)cc1Oc1cnc2[nH]ccc2c1 — remaining binding (cell-free assay; competition with immobilised ligand; 1 µM): 96%
CN(C)c1ncc(F)c(-c2cnn3ncccc23)n1 — remaining binding (binding; 1 µM): 78%
Cc1cnc(Nc2ccc(C(=O)N3CCC(N4CCCC4)CC3)cc2)nc1-c1cc2ccccc2s1 — remaining binding (binding; competition with immobilised ligand; 1 µM): 2.4%
O=C(O)c1cc(-c2ccc(C3CCNCC3)cc2)c2ccc(-c3ccc(C(F)(F)F)cc3)cc2c1 — remaining binding (cell-free assay; competition with immobilised ligand; 1 µM): 82%
N[C@H]1CCN(c2nccc(-c3cnn4ncccc34)n2)C1 — remaining binding (binding; 1 µM): 59%
O=C(Nc1cccnn1)N1CC(C/C=C/c2cncc(Oc3ccc(C(F)(F)F)cn3)n2)C1 — remaining binding (cell-free assay; competition with immobilised ligand; 1 µM): 81%
CNC(=O)[C@@H]1CC[C@@H](n2c(-c3ccc4cnccc4c3)nc3ccc(C(=O)NCc4cccc(C(N)=O)c4)cc32)C1 — remaining binding (binding; competition with immobilised ligand; 1 µM): 100%
COc1cccc(CNC(=O)c2nc3scc(COCc4ccc(C(=O)O)cc4)c3c(=O)[nH]2)c1 — remaining binding (cell-free assay; competition with immobilised ligand; 1 µM): 80.5%
O=C(Nc1c[nH]nc1C(=O)NC1CCNCC1)c1cc(F)cc(F)c1 — remaining binding (binding; competition with immobilised ligand; 1 µM): 5.6%
O=C(NCCCN1CCOCC1)c1ccc(Nc2ncc(Cl)c(-c3ccc(Cl)s3)n2)cc1 — remaining binding (binding; competition with immobilised ligand; 1 µM): 2.5%
FC(F)(F)Oc1cccc(-c2cnc3ccc(-c4ccncc4)nn23)c1 — remaining binding (cell-free assay; competition with immobilised ligand; 5 µM): 0.85%
CC1CCCN1c1nccc(-c2cnn3ncccc23)n1 (stereo not shown) — remaining binding (binding; 1 µM): 100%
CN(C)c1ncnc(-c2ccc3nc(Nc4cc(CN5CCN(C(=O)CC(F)(F)F)CC5)ccn4)[nH]c3c2)c1Cl — remaining binding (cell-free assay; competition with immobilised ligand; 1 µM): 80%
CC(C)(C)c1ccc(-c2nc(CBr)nn2-c2cccc(O)c2)cc1 — remaining binding (cell-free assay; competition with immobilised ligand; 10 µM): 89%
